Consider 13 compounds from ChEMBL document CHEMBL3632508, “Discovery of α-mangostin as a novel competitive inhibitor against mutant isocitrate dehydrogenase-1” (Bioorg Med Chem Lett, 2015).

For data set [1], the target named is Isocitrate dehydrogenase [NADP] cytoplasmic (Homo sapiens, UniProt O75874, R132H). The data set is described as follows: Competitive inhibition of IDH1-R132H mutant (unknown origin) using a-ketoglutarate and NADPH as substrate by steady state kinetic analysis. Put shortly: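 IDH1-R132H in buffer of 150 mM NaCl, 20 mM Tris–Cl pH 7.5, 10 mM MnCl₂, 150 μM β-NADPH, 0.03% (w/v) BSA; α-ketoglutarate varied to reach maximal activity; steady-state kinetic parameters fitted with an enzyme kinetics module.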

For data set [2], the system named is Isocitrate dehydrogenase [NADP] cytoplasmic (Homo sapiens), O75874 [R132H]. The data set is described as follows: Inhibition of IDH1-R132H mutant in human MCF10A cells assessed as decrease in histone H3 trimethylated lysine level (H3K4me3) at 5 uM incubated for 30 mins by Western blotting method. Type of data set: cell-based. To be noted: MCF-10A. A digest of the protocol: (§1)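 Isogenic IDH1 (+/R132H) MCF10A cells, compared with IDH1 (+/+) cells, given 5 μM compound; lysed in SDS buffer, protein by BCA, SDS-PAGE, PVDF transfer; probed overnight at 4 °C with H3K4me3, H3K9me3, H3K27me3, H3K36me3 or H3K79me3 antibodies, total H3 as reference; HRP secondary, ECL detection.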
In general terms: A western blot detects proteins with antibodies after separation by electrophoresis.

The test system is the same in data set [3]. Put plainly: Inhibition of IDH1-R132H mutant in human MCF10A cells assessed as increase in 5-hmC level at 5 uM incubated for 24 hrs by DAPI staining based fluorescence microscopy. Type of data set: cell-based. To be noted: MCF-10A. A digest of the protocol: (§2)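 Isogenic IDH1 (+/+) and (+/R132H) MCF10A cells on coverslips (5 × 10⁴ per well), 16 h at 37 °C, then 5 μM compound for 24 h; fixed in 4% paraformaldehyde, blocked, stained overnight with anti-5mC, 5hmC or 5fC antibodies; FITC secondary with DAPI, imaged by fluorescence microscopy.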

Data set [4] shares this test system. The data set is described as follows: Inhibition of IDH1-R132H mutant in human MCF10A cells assessed as increase in 5-fC level at 5 uM incubated for 24 hrs by DAPI staining based fluorescence microscopy. Format: cell-based. As to conditions: MCF-10A. Put shortly:
as §2

Data set [5] is described as follows: Cytotoxicity against IDH1 expressing human MCF10A cells assessed as cell viability at 5 uM after 24 hrs by hemacytometer counting method. Type of data set: cell-based. To be noted: mcf-10a. Put shortly:
(§3)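 Isogenic CRISPR-made IDH1 (+/+) and IDH1 (+/R132H) MCF10A cells seeded at 5.0 × 10⁴ per well, exposed to 5 μM compound, harvested at indicated times (24 h), viable cells counted by hemacytometer; mean ± standard deviation, Student t-test, n = 6.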

Data set [6] has as its system Isocitrate dehydrogenase [NADP] cytoplasmic (Homo sapiens), O75874 [R132H]. The data set is described as follows: Inhibition of IDH1-R132H mutant in human MCF10A cells assessed as decrease in histone H3 trimethylated lysine level (H3K79me3) at 5 uM incubated for 30 mins by Western blotting method. As to conditions: MCF-10A. Type of data set: cell-based. Put shortly:
as §1

Data set [7] shares this test system. Put plainly: Inhibition of IDH1-R132H mutant in human MCF10A cells assessed as decrease in histone H3 trimethylated lysine level (H3K9me3) at 5 uM incubated for 30 mins by Western blotting method. Type of data set: cell-based. As to conditions: MCF-10A. Put shortly: as §1
The test system is the same in data set [8]. The data set is described as follows: Inhibition of IDH1-R132H mutant in human MCF10A cells assessed as decrease in histone H3 trimethylated lysine level (H3K36me3) at 5 uM incubated for 30 mins by Western blotting method. Type of data set: cell-based. To be noted: MCF-10A. A digest of the protocol:
as §1

Data set [9] in a line: Cytotoxicity against IDH1-R132H mutant expressing human MCF10A cells assessed as cell viability at 5 uM after 24 hrs by hemacytometer counting method. Type of data set: cell-based. As to conditions: mcf-10a. A digest of the protocol:
as §3

Data set [10] deals with Isocitrate dehydrogenase [NADP] cytoplasmic (Homo sapiens), O75874 [R132H]. The data set is described as follows: Inhibition of IDH1-R132H mutant in human MCF10A cells assessed as decrease in histone H3 trimethylated lysine level (H3K27me3) at 5 uM incubated for 30 mins by Western blotting method. Type of data set: cell-based. As to conditions: MCF-10A. Put shortly: as §1

The test system is the same in data set [11]. Put plainly: Inhibition of IDH1-R132H mutant in human MCF10A cells assessed as decrease in 5-methylcytosine level at 5 uM incubated for 24 hrs by DAPI staining based fluorescence microscopy. Type of data set: cell-based. To be noted: MCF-10A. Put shortly:
as §2

In data set [12] the target is Isocitrate dehydrogenase [NADP] cytoplasmic (Homo sapiens) (UniProt O75874). Put plainly: Inhibition of human IDH1 expressed in IPTG-induced Escherichia coli BL21 cells assessed as reduction of NADP+ to NADPH after 5 mins by spectrophotometry. Also on record: concentration or dose not given beside the values.
Data set [13] relates to Isocitrate dehydrogenase [NADP] cytoplasmic (Homo sapiens), O75874 [R132H]. Put plainly: Inhibition of human IDH1 R132H mutant expressed in IPTG-induced Escherichia coli BL21 cells assessed as oxidation of NADPH to NADP+ after 5 mins by spectrophotometry. Further details: concentration or dose not given beside the values.

The structures appear in SMILES notation. Active and inactive are the calls of the source. No cut-off for these calls is given here.

Isocitrate dehydrogenase [NADP] cytoplasmic (Homo sapiens), O75874 [R132H], sequence (O75874 whole entry R132H): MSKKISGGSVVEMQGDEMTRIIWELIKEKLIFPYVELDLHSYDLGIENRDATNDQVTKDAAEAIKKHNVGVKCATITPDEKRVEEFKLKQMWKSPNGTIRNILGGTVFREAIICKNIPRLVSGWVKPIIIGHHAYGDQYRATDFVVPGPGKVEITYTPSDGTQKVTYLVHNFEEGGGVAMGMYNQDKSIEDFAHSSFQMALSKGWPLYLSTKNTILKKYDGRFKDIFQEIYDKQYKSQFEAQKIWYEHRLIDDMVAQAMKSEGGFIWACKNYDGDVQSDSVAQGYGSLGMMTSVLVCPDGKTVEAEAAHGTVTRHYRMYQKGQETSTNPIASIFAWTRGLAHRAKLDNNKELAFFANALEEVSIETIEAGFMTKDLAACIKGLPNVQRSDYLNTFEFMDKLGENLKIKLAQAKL
Isocitrate dehydrogenase [NADP] cytoplasmic, sequence (O75874 2-414 R132H limits assumed): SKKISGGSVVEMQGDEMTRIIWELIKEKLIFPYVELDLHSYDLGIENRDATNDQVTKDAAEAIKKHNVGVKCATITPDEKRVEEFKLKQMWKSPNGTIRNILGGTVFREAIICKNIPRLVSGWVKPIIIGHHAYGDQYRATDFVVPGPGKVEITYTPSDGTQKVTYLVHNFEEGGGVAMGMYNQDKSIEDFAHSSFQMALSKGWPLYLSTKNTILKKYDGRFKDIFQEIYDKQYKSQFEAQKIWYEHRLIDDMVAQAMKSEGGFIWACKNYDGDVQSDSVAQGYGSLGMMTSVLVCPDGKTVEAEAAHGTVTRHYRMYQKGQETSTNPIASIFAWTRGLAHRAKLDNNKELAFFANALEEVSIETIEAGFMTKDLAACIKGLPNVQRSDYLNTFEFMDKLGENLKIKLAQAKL
Isocitrate dehydrogenase [NADP] cytoplasmic (Homo sapiens), sequence (O75874 whole entry): as the sequence (O75874 whole entry R132H) above, with H132R counted along it

With `CC(C)=CCc1c(O)cc2oc3cc(O)c(OCc4cn(CC(=O)OC(C)(C)C)nn4)c(CC=C(C)C)c3c(=O)c2c1O`, in data set [1], the Ki (usually the equilibrium dissociation constant of an inhibitor or competing ligand from its target) is reported as “Not Active”.
With `CCN(CC)C(=O)Oc1cc2oc3cc(O)c(OC)c(CC=C(C)C)c3c(=O)c2c(O)c1CC=C(C)C`, in [1], the Ki result is “Not Active”.
For the compound `COc1cc2oc3cc(O)c(OC)c(CC=C(C)C)c3c(=O)c2c(O)c1CC=C(C)C`, the Ki in data set [1] (read-out: Ki) came to 12 µM.
On to `COc1c(OC(=O)N2CCOCC2)cc2oc3cc(O)c(CC=C(C)C)c(O)c3c(=O)c2c1CC=C(C)C`, for which, in [1], the Ki entry is “Not Active”.
Regarding `C=CCOc1cc2oc3cc(O)c(OC)c(CC=C(C)C)c3c(=O)c2c(O)c1CC=C(C)C`, the Ki result in [1] was “Not Active”.
On to `CC(C)=CCc1c(O)cc2oc3cc(O)c(O)c(CC=C(C)C)c3c(=O)c2c1O`, for which the Ki in data set [1] (read-out: Ki) was found to be 3.17 µM.
With `COc1c(O)cc2oc3cc(O)c(CC=C(C)C)c(O)c3c(=O)c2c1CC=C(C)C` [MANGOSTIN], the Ki in [1] (read-out: Ki) was determined as 2.85 µM. The inhibition result in data set [2], in data set [3], in data set [4], in [6], in [7] and in [8] was “Active” throughout. Besides, the inhibition result in data set [10] and in data set [11] was “Active” each time. The Activity result in data set [5] and in data set [9] was “Non-toxic” each time.
In the case of `CCN(CC)C(=O)Oc1cc2oc3cc(O)c(CC=C(C)C)c(O)c3c(=O)c2c(CC=C(C)C)c1OC`, the Ki entry in [1] is on record as “Not Active”.
On to `C=CCOc1cc2oc3cc(O)c(CC=C(C)C)c(O)c3c(=O)c2c(CC=C(C)C)c1OC`, for which the Ki in data set [1] (read-out: Ki) was determined as 17.4 µM.
Take `CC1(C)CC[C@]2(C)CC[C@]3(C)C(=CC[C@@H]4[C@@]5(C)[C@@H](O)C[C@H](O)C(C)(C)[C@@H]5CC[C@]43C)[C@@H]2C1`: the Activity in data set [12] turned out to be 99.2%; in data set [13], 111%.
Turning to `COc1c(O)cc2oc3cc4c(c(O)c3c(=O)c2c1CC=C(C)C)C=CC(C)(C)O4`, the Activity in data set [12] was 109%; in data set [13], 98.7%.
Regarding `CC1(C)CC[C@]2(C)CC[C@]3(C)C(=CC[C@@H]4[C@@]5(C)CC[C@H](O)C(C)(C)[C@@H]5[C@H](O)C[C@]43C)[C@@H]2C1`, the figures for the Activity in data set [12] and in data set [13] were 102% and 114%, respectively.
Taken in the same sequence, the figures for `C=C(C)C(C)CC[C@@H](C)[C@H]1CC[C@@]2(C)[C@@H]3CC[C@H]4C(C)(C)C(=O)CC[C@]4(C)C3=CC[C@]12C` (some centres not stated) were 106% and 124%.
